From PubChem
Sampled rows, rich in hits. Any-hit rate of the full collection: about 3.3%.
E-selectin induc – E-selectin induction in HUVECs, primary screen, imaging, HUVEC, immunofluorescence imaging, single point; P16581; normalized: neutral wells 0, TNF-alpha wells 100; activation, % at 7.58 µM; hit rate 0.37% among 260,000; AID 686992, 2013;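 active = mean E-selectin-positive cell signal at least 10% of the positive control, reached in at least 60% of replicates, without over 20% cell loss; inconclusive = no rule given, readout overlaps actives, possibly toxicity-flagged; inactive = the rest, including those meeting only one limit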
Target sequence (P16581 whole entry, looked up): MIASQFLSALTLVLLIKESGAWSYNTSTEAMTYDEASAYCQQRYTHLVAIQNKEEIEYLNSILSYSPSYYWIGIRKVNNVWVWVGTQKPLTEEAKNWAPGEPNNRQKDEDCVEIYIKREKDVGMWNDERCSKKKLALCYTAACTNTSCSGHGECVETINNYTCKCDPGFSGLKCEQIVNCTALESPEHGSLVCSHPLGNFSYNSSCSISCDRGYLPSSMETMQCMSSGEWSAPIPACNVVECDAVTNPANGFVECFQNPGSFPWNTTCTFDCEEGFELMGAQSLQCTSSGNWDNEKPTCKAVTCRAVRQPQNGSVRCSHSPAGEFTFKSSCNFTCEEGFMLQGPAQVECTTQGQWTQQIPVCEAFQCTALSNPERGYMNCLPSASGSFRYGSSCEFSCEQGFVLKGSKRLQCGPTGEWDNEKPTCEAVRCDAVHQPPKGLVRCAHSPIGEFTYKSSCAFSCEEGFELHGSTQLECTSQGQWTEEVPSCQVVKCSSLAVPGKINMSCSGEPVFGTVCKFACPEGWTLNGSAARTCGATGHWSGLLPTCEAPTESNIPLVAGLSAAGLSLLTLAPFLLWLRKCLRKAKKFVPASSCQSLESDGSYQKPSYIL
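System: HUVEC / Compound: single concentration / Signal: immunofluorescence imaging / Read-out: percent E-selectin-positive cells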
PglD DTNB – C. jejuni PglD acetyltransferase inhibitors, primary screen, biochemical, DTNB colorimetric, single point; UDP-N-acetylbacillosamine N-acetyltransferase PglD (Campylobacter jejuni); purified PglD enzyme, DTNB colorimetric CoA detection; inhibition, % at 12.5 µM; hit rate 0.098% among 360,000; AID 602405, 2012; in the data active = inhibition above about 16%, passing the limit was not always enough; inconclusive = no clear call, values can overlap the other calls
DENV2 CPE rescue – inhibitors of DENV2 cytopathic effect, primary screen, cell-based, plate reader, single concentration; CPE inhibition, % at 9.99 µM; hit rate 1.7% among 350,000; DENV2-infected cells, cytopathic effect rescue; AID 651640, 2012; in the data active = CPE inhibition above about 20%, passing the limit was not always enough; inconclusive = no clear call, values can overlap the other calls; tested in BHK-21 cells
XiGFP reactiv – activators of inactive X chromosome reactivation, primary screen, imaging, XiGFP fibroblasts, GFP high-content imaging, set 2 | XiGFP mouse fibroblasts, % GFP-positive cells imaging, 3 d; cells co-treated with 5-aza-dC sensitizer; scaled so ellipticine positive control = 100% | AID 743238, 2013 | activation, % at 7.58 µM | hit rate 0.055% among 360,000;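 active = mean normalized replicate activation at least 10% and every replicate at or above 10%; inconclusive = only one of the two criteria met; inactive = mean below 10% and not all replicates reach 10%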
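Material: XiGFP fibroblasts, SV40-immortalized. Buffer or medium: DMEM plus 5-aza-dC sensitizer. Compound: single concentration per compound, delivered by pin transfer. Times: 3 days compound exposure. Controls: ellipticine 6 µM.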
FGF22 binding – binders of human FGF22 protein, primary screen, FGF22 synaptogenesis inhibitor project, biophysical, thermal shift, single point | Fibroblast growth factor 22 (Homo sapiens), Q9HCT0 | activity (Tm shift, normalised), % at 9.99 µM | AID 651658, 2012 | hit rate 1.5% among 340,000 | recombinant FGF22 thermal shift, SYPRO orange fluorescence; percent of sucrose octasulfate shift, DMSO zero;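 active = mean Tm shift, scaled 0 neutral to 100 positive control, at about 1.3% or above, every replicate too, limit read from the data; inconclusive = no clear call, values can overlap the other calls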
Target sequence (Q9HCT0 whole entry, looked up): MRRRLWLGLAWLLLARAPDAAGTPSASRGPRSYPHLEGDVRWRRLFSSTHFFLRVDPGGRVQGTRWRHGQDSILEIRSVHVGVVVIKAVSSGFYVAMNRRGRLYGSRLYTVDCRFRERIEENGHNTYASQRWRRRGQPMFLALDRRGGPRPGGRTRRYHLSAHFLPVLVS
Statin myotox sup – suppressors of statin myotoxicity in C2C12 myotubes, primary screen, cell-based, single point, plate reader | rescue of ATP level, % at 7.49 µM | C2C12 myotubes + simvastatin, ATP luminescence, 48 h; scaled: DMSO 0, geranylgeraniol control 100 | hit rate 0.78% among 330,000;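 active = mean ATP rescue above about 67%, or every replicate alone reaching that limit, limit read from the data, passing the limit was not always enough; inconclusive = no clear call, values can overlap the other calls; inactive = mean under the limit and some replicate under it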;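 note: myotubes were challenged with 10 µM simvastatin during compound exposure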
Large screens that a line does not name were inactive.

NC(=O)CC(NC(=O)Cc1cccc2ccccc12)c1ccc(N2CCCCCC2)c([N+](=O)[O-])c1 (stereo not given)	none
CN(CCc1ccccn1)C(=O)CCC1CCCN(C(=O)c2cccc(N(C)C)c2)C1 (stereo not given)	DENV2 CPE rescue 35 (no result: E-selectin induc)
Cn1cc(Br)c(C(=O)Nc2sc3c(c2C#N)CCC3)n1	none (no result: Statin myotox sup)
C[C@@H]1CN([C@H](C)CO)C(=O)Cc2cc(NC(=O)NC3CCCCC3)ccc2O[C@@H]1CN(C)Cc1ccc(C(=O)Nc2ccccc2N)cc1	DENV2 CPE rescue 28 (no result: E-selectin induc, PglD DTNB, Statin myotox sup)
COc1ccc2oc(C(=O)OC(C)C(=O)N3CCC(C)CC3)c(C)c2c1 (stereo not given)	DENV2 CPE rescue 34.1 (no result: E-selectin induc)
C[C@@H]1CN([C@H](C)CO)C(=O)c2cc(NC(=O)Nc3ccc4c(c3)OCO4)ccc2O[C@@H]1CN(C)C(=O)Nc1ccccc1	none
COCC(=O)Nc1ccc2c(c1)C(=O)N(C)C[C@H](OC)[C@H](C)CN(Cc1cccc(F)c1)[C@H](C)CO2	none
COc1ccc(C#Cc2cnc3c(c2)C(=O)N([C@H](C)CO)C[C@H](C)[C@H](CN(C)S(=O)(=O)c2ccc(C#N)cc2)O3)cc1OC	E-selectin induc inconclusive
COc1ccc(NC(=O)Nc2ccc3c(c2)CC(=O)N([C@@H](C)CO)C[C@@H](C)[C@H](CN(C)S(=O)(=O)c2ccc(OC)cc2)O3)cc1	none (no result: DENV2 CPE rescue)
C[C@@H]1CNC(=O)c2c(C(=O)NCC(=O)OC(C)(C)C)ncn21	FGF22 binding 43.0
CCOc1cc(N2CCOCC2)c(OCC)cc1NC(=O)CN1C(=O)NC2(CCCCCCC2)C1=O	none (no result: E-selectin induc)
C[C@H]1CN([C@@H](C)CO)C(=O)c2cccc(NC(=O)c3cnccn3)c2O[C@H]1CN(C)Cc1ccc(Cl)c(Cl)c1	DENV2 CPE rescue 22.7
CO[C@H]1CN(C)C(=O)c2ccc(NC(=O)C3CC3)cc2OC[C@@H](C)N(Cc2cncnc2)C[C@@H]1C	none (no result: PglD DTNB, DENV2 CPE rescue, FGF22 binding)
O=C(NC1CCCCC1)C(c1ccccc1)n1c(=O)c(-c2cc3ccccc3[nH]2)nc2ccccc21 (stereo not given)	FGF22 binding 35 (no result: PglD DTNB, Statin myotox sup)
O=C(C[C@H]1CC[C@@H](NC(=O)CC2CC2)[C@@H](CO)O1)NCc1ccc(-c2ccccc2)cc1	DENV2 CPE rescue 48
C[C@H]1CN([C@@H](C)CO)C(=O)Cc2cc(NS(C)(=O)=O)ccc2O[C@@H]1CN(C)Cc1ccc(Cl)c(Cl)c1	none
CC(C)[C@@H]1C(=O)N[C@H](c2ccc3c(c2)OCO3)CC=CC[C@@H](C)Oc2ccccc2C(=O)N1C (mixture of isomers)	none (no result: E-selectin induc, PglD DTNB, DENV2 CPE rescue, FGF22 binding, Statin myotox sup)
CCOc1ccc2oc(C(=O)NCC3CCCO3)c(C)c2c1 (stereo not given)	DENV2 CPE rescue 64 (no result: E-selectin induc)
O=C(CNCc1ccccc1)Nc1cccc(Cl)c1Cl	none
CCOC(=O)C(=O)C1=CN(Cc2ccccc2)C=C(C#N)C1	E-selectin induc 52.0
O=C(Cc1ccccn1)NCC[C@@H]1CC[C@@H](NC(=O)c2ccccc2F)[C@@H](CO)O1	none
C/C=C/c1ccc2c(c1)O[C@H](CN(C)C(=O)NCCC)[C@H](C)CN([C@@H](C)CO)S2(=O)=O	none
C[C@H](CO)N1C[C@H](C)[C@H](CN(C)C(=O)Cc2ccccc2)OCCCC[C@H](C)Oc2ccc(NC(=O)Nc3ccc4c(c3)OCO4)cc2C1=O	none (no result: Statin myotox sup)
C[C@H]1CN([C@@H](C)CO)C(=O)c2cc(/C=C/c3ccccc3)cnc2O[C@H]1CN(C)C(=O)Nc1ccc(C(F)(F)F)cc1	none
C[C@H](CO)N1C[C@H](C)[C@@H](CN(C)Cc2ccc(C(=O)O)cc2)Oc2ccc(NC(=O)NC3CCCCC3)cc2C1=O	DENV2 CPE rescue 44.9
O=C(C[C@H]1C[C@H]2c3cc(NC(=O)C4CCC4)ccc3O[C@H]2[C@@H](CO)O1)NCc1ccc(-c2ccccc2)cc1	none
CCc1cccc(C)c1NC(=O)CCCN1C(=O)NC(C)(C)C1=O	E-selectin induc 27
O=C(CCc1nnc(CCCc2ccccc2)o1)NCCN1CCOC1=O	FGF22 binding 42.9 (no result: E-selectin induc, PglD DTNB, Statin myotox sup)
CCCNC(=S)NNC(=O)c1cc(C2CC2)nc2ccccc12	DENV2 CPE rescue 24.6
CCS(=O)(=O)c1nc(S(=O)(=O)c2ccc(Cl)cc2)c(N2CCC3(CC2)OCCO3)s1	FGF22 binding 43 (no result: E-selectin induc)
COC(=O)C1=C(N)OC2=C(C(=O)CC(C)(C)C2)C1c1ccoc1 (stereo not given)	Statin myotox sup 98 (no result: E-selectin induc, DENV2 CPE rescue, XiGFP reactiv, FGF22 binding)
CCCC(c1nnnn1Cc1ccc(OC)cc1)N1CCN(c2ccccc2)CC1 (stereo not given)	Statin myotox sup 137 (no result: E-selectin induc, DENV2 CPE rescue, XiGFP reactiv, FGF22 binding)
CCCCNC(=O)C1(C)CCN1C(=O)c1ccncc1 (stereo not given)	none (no result: E-selectin induc)
C[C@@H]1CCCCO[C@H](CN(C)Cc2ccc(C(=O)O)cc2)[C@@H](C)CN([C@@H](C)CO)C(=O)c2cc(NS(C)(=O)=O)ccc2O1	none (no result: Statin myotox sup)
N#C/C(=C\c1ccc2c(c1)OCCO2)C(=O)NC1CCCCC1	DENV2 CPE rescue 62 (no result: E-selectin induc, PglD DTNB, Statin myotox sup)
NS(=O)(=O)c1ccc(N=NN2CCCCC2)cc1	FGF22 binding 43 (no result: E-selectin induc, PglD DTNB, Statin myotox sup)
COCCN(C[C@H]1[C@H](c2ccccc2)[C@@H](CO)N1C(=O)C1CCC1)C(C)=O	none (no result: DENV2 CPE rescue, FGF22 binding)
COc1ccc(S(=O)(=O)N2CCCCCC2)cc1C(=O)N(C)Cc1ccc(C(C)(C)C)cc1	DENV2 CPE rescue 59
CCCC#Cc1ccc2c(c1)O[C@@H](CN(C)C)[C@@H](C)CN([C@H](C)CO)S2(=O)=O	none
COC(=O)c1ccccc1COn1c(=O)c(C)[n+]([O-])c2ccccc21	Statin myotox sup 105 (no result: E-selectin induc, DENV2 CPE rescue, XiGFP reactiv, FGF22 binding)
C=Cc1ccc(Cn2c(C)c(C(=O)NCc3cccc(C(F)(F)F)c3)sc2=O)cc1	DENV2 CPE rescue 57 (no result: E-selectin induc)
C=C1C(C(=O)Nc2cccc(OC)c2)C1C(=O)Nc1cccc(OC)c1 (stereo not given)	FGF22 binding 44 (no result: E-selectin induc, PglD DTNB, Statin myotox sup)
Cc1[nH]c(=O)c(C#N)c(C)c1CCC(=O)NCc1cccc(C(F)(F)F)c1	DENV2 CPE rescue 28
COCC#Cc1cnc2c(c1)C(=O)N([C@@H](C)CO)C[C@H](C)[C@H](CN(C)C(=O)c1cnccn1)O2	none (no result: E-selectin induc)
CO[C@H]1CN(C)C(=O)c2cc(NC(=O)Nc3ccccc3)ccc2OC[C@@H](C)NC[C@@H]1C	DENV2 CPE rescue 26
